In series [1] the target is Bcl-2-like protein 1 (Homo sapiens, UniProt Q07817). Briefly: Inhibition of human N-terminal His8-tagged Bcl-XL expressed in Escherichia coli BL21(DE3) assessed as inhibition of Fluorescein-labeled BAK binding after 1 to 2 hrs by fluorescence polarization assay. For orientation: Fluorescence polarisation rises when a labelled molecule tumbles more slowly, as on binding a larger partner.

Series [2] is described as follows: Inhibition of human N-terminal His6-tagged Bcl2 isoform 2 expressed in Escherichia coli BL21(DE3) assessed as inhibition of Fluorescein-labeled BIM binding after 1 to 2 hrs by fluorescence polarization assay.
Series [3] relates to NCI-H146. The series can be described thus: Induction of cell death in human NCI-H146 cells after 24 hrs by trypan blue assay. It is filed as functional, cell-based. A digest of the protocol: (§1)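 H146 cells were treated for 24 h across a range of concentrations. Cell death was scored by trypan blue assay.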
In series [4] the test system is NCI-H146. The series can be described thus: Induction of apoptosis in human NCI-H146 cells assessed as caspase3 activation after 24 hrs by Western blot analysis. It is filed as functional, cell-based. A digest of the protocol: (§2)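 H146 cells were treated for 24 h at a range of concentrations. Lysates were probed by Western blot with rabbit antibodies to PARP and caspase-3, detecting the cleaved forms. GAPDH served as loading control.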
A general note: In western blotting, separated proteins are transferred to a membrane and probed.

The test system of series [5] is NCI-H146. Briefly: Induction of apoptosis in human NCI-H146 cells assessed as PARP cleavage after 24 hrs by Western blot analysis. It is filed as functional, cell-based. A digest of the protocol: as §2
The target of series [6] is Induced myeloid leukemia cell differentiation protein Mcl-1 (Homo sapiens, UniProt Q07820). The series can be described thus: Inhibition of human N-terminal His8-tagged Mcl1 expressed in Escherichia coli BL21(DE3) assessed as inhibition of Fluorescein-labeled BID binding after 1 to 2 hrs by fluorescence polarization assay.
Induced myeloid leukemia cell differentiation protein Mcl-1, sequence (Q07820 whole entry): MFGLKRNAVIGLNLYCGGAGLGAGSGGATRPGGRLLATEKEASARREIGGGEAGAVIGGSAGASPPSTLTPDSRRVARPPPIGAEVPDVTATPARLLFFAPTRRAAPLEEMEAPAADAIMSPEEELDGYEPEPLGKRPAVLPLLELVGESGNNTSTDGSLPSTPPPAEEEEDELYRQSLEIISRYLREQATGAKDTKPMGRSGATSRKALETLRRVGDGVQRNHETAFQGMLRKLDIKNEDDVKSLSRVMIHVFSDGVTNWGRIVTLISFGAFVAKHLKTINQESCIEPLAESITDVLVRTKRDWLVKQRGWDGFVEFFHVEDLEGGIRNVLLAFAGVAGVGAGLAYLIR
A short description of series [7]: Antiproliferative activity against human NCI-H146 cells after 4 days by WST8 assay. It is filed as functional, cell-based. The following applies: NCI-H146, 96 h. In short, it runs like this: (§3)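 Growth inhibition was measured as described previously. IC50 values come from growth curves.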
The test system of series [8] is NCI-H1963. The series can be described thus: Antiproliferative activity against human NCI-H1963 cells after 4 days by WST8 assay. It is filed as functional, cell-based. The following applies: NCI-H1963, 96 h. In short, it runs like this:
as §3
A general note: Tetrazolium assays rely on reduction of a dye to a coloured formazan, in cell work by metabolically active cells.

For series [9], the system named is NCI-H1417. The series can be described thus: Antiproliferative activity against human NCI-H1417 cells after 4 days by WST8 assay. It is filed as functional, cell-based. The conditions noted are these: NCI-H1417, 96 h. In short, it runs like this:
as §3

Series [10] relates to Mus musculus. The series can be described thus: Toxicity in SCID mouse assessed as weight loss at 25 mg/kg, iv administered 5 days a week for 2 weeks. It is filed as organism-based. Also noted: dose 25 mg/kg, route intravenous. The conditions noted are these: in vivo.
In series [11] the test system is NCI-H146. Briefly: Induction of apoptosis in human NCI-H146 cells xenografted in SCID mouse assessed as PARP cleavage at 25 mg/kg, iv up to 24 hrs by Western blot analysis. It is filed as functional, organism-based. Also on record: dose 25 mg/kg. In short, it runs like this:
(§4)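 SCID mice bearing subcutaneous H146 tumors (about 100 mm3) received a single i.v. dose of 25 mg/kg or vehicle. Tumors were collected at 3, 6 and 24 h. Western blot of tumor tissue assessed PARP and caspase-3 and their cleaved forms, with GAPDH as loading control.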

Series [12] concerns NCI-H146. Briefly: Antitumor activity against human NCI-H146 cells xenografted in SCID mouse assessed as tumor regression at 25 mg/kg, iv administered 5 days a week for 2 weeks relative to vehicle-treated control. It is filed as functional, organism-based. Also noted: dose 25 mg/kg. A digest of the protocol:
(§5)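 SCID mice received 5 × 10^6 H146 cells with matrigel, injected subcutaneously on the dorsal side, one tumor per mouse. At 40–110 mm3 (mean 70 mm3), mice were randomized, 8 per group. Dosing was 25 mg/kg i.v. daily, 5 days/week for 2 weeks, versus vehicle. Tumor size and body weight were measured 3×/week during treatment and 2×/week afterwards.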

Series [13] relates to NCI-H146. The series can be described thus: Induction of apoptosis in human NCI-H146 cells xenografted in SCID mouse assessed as caspase3 activation at 25 mg/kg, iv up to 24 hrs by Western blot analysis. It is filed as functional, organism-based. Also noted: dose 25 mg/kg. In short, it runs like this: as §4
For series [14], the system named is NCI-H146. The series can be described thus: Induction of cell death in human NCI-H146 cells at 10 nM after 24 hrs by trypan blue assay. It is filed as functional, cell-based. A digest of the protocol:
as §1

In series [15] the test system is NCI-H146. Briefly: Induction of apoptosis in human NCI-H146 cells xenografted in SCID mouse assessed as PARP cleavage at 25 mg/kg, iv at 3 hrs by Western blot analysis. Also on record: dose 25 mg/kg. It is filed as functional, organism-based. A digest of the protocol:
as §4

The test system of series [16] is NCI-H146. The series can be described thus: Induction of apoptosis in human NCI-H146 cells assessed as PARP cleavage at 30 nM after 2 hrs by Western blot analysis. It is filed as functional, cell-based.
Series [17] deals with NCI-H146. Briefly: Induction of apoptosis in human NCI-H146 cells assessed as increase in cytochrome c release at 30 nM after 2 hrs. It is filed as functional, cell-based.
Series [18] can be described thus: Antitumor activity against human NCI-H146 cells xenografted in SCID mouse assessed as tumor size at 25 mg/kg, iv administered 5 days a week for 2 weeks measured on day 92 ( Rvb = 800 mm3). It is filed as functional. In short, it runs like this:
as §5

Series [19] concerns NCI-H146. Briefly: Antitumor activity against human NCI-H146 cells xenografted in SCID mouse assessed as tumor growth inhibition at 25 mg/kg, iv administered 5 days a week for 2 weeks relative to vehicle-treated control. It is filed as functional, organism-based. Also noted: dose 25 mg/kg. In short, it runs like this:
as §5

Series [20] has as its system NCI-H146. Briefly: Induction of apoptosis in human NCI-H146 cells assessed as increase in cytochrome c release after 2 hrs. It is filed as functional, cell-based.
Series [21] relates to Mus musculus. Briefly: Toxicity in SCID mouse xenografted with human NCI-H146 cells assessed as weight loss at 25 mg/kg, iv administered 5 days a week for 2 weeks. It is filed as organism-based. The following applies: in vivo. Also on record: dose 25 mg/kg, route intravenous. In short, it runs like this: as §5
For series [22], the system named is NCI-H146. Briefly: Induction of apoptosis in human NCI-H146 cells xenografted in SCID mouse assessed as caspase3 activation at 25 mg/kg, iv at 3 hrs by Western blot analysis. It is filed as functional, organism-based. Also noted: dose 25 mg/kg. In short, it runs like this:
as §4

For series [23], the system named is NCI-H146. Briefly: Induction of apoptosis in human NCI-H146 cells assessed as PARP cleavage after 2 hrs by Western blot analysis. It is filed as functional, cell-based.
Series [24] has as its system NCI-H146. Briefly: Induction of apoptosis in human NCI-H146 cells assessed as caspase3 activation at 10 nM after 24 hrs by Western blot analysis. It is filed as functional, cell-based. In short, it runs like this:
as §2

Series [25] deals with NCI-H146. The series can be described thus: Induction of apoptosis in human NCI-H146 cells assessed as PARP cleavage at 10 nM after 24 hrs by Western blot analysis. It is filed as functional, cell-based. A digest of the protocol:
as §2

Molecules are shown by their SMILES. Activity calls are given as the source filed them. The rule behind the calls is not given here.

Bcl-2-like protein 1, sequence (Q07817 whole entry): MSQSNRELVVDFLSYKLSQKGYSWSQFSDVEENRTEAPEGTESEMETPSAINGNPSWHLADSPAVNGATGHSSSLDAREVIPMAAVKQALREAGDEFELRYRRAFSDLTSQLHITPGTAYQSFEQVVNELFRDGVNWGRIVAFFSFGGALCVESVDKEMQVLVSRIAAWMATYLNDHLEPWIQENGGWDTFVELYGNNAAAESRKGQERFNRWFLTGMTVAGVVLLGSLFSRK

As a reminder, the Ki is a measure of affinity in units of concentration, obtained from inhibition or displacement. For orientation: IC50 means the concentration at which inhibition is half-maximal. In the case of `Cc1c(C(=O)O)c(-c2cccc(N3CCN(c4ccc(NS(=O)(=O)c5ccc(N[C@H](CCN(C)C)CSc6ccccc6)c([N+](=O)[O-])c5)cc4)CC3)c2)c(-c2ccc(Cl)cc2)n1C`, the figures for the Ki in series [1] and in series [2] were less than 1 nM and less than 0.6 nM, respectively. Also, the IC50 is 1.3 nM in series [2] and more than 2000 nM in series [6]. The Activity entry in series [3], in [4] and in series [5] was “Dose-dependent effect” in each case.

Turning to `Cc1c(C(=O)O)c(-c2cccc(N3CCN(c4ccc(NS(=O)(=O)c5ccc(N[C@H](CCN(C)C)CSc6ccccc6)c([N+](=O)[O-])c5)cc4)CC3)c2)c(-c2ccc(Cl)cc2)n1C1CC1`, the IC50 in series [1] is 7.7 nM; in series [7], 69 nM; in [2], 17.6 nM; in [8], 60 nM; in series [9], 154 nM; in [6] it was more than 2000 nM. For the same molecule, the Ki is less than 1 nM in series [1] and 4.3 nM in [2].

As to `CN(C)CC[C@H](CSc1ccccc1)Nc1ccc(S(=O)(=O)NC(=O)c2ccc(N3CCN(Cc4ccccc4-c4ccc(Cl)cc4)CC3)cc2)cc1[N+](=O)[O-]` [ABT 737], the IC50 worked out at 37 nM in [7], 59 nM in series [8] and 412 nM in series [9]. Further, the Activity entry in series [3], in [4] and in [5] was “Dose-dependent effect” in each case.

As for `CCn1c(C)c(C(=O)O)c(-c2cccc(N3CCN(c4ccc(NS(=O)(=O)c5ccc(N[C@H](CCN(C)C)CSc6ccccc6)c([N+](=O)[O-])c5)cc4)CC3)c2)c1-c1ccc(Cl)cc1`, the Activity result in series [10] is “Non-toxic”; in [3], “Dose-dependent effect”; in series [18] it was 200 mm3; in series [4] it was “Dose-dependent effect”; in series [20] it was “Dose-dependent effect”; in [5], “Dose-dependent effect”. Besides, the Activity was less than 10% in series [21] and “Dose-dependent effect” in [23]. Also, the IC50 in series [1] was 6.6 nM; in series [7] it was 8.1 nM; in series [2], 2 nM; in series [8], 4.5 nM; in series [9] it was 17.7 nM; in [6] it was more than 2000 nM. For the same molecule, the Ki in series [1] was less than 1 nM; in [2], less than 0.6 nM. Moreover, the result in series [11], in [12], in series [13], in [14], in series [15] and in series [16] was Active. Besides, the outcome in series [17] and in series [22] was Active. For the same molecule, in [19], the TGI entry is “Active”.

Consider `Cc1c(C(=O)O)c(-c2cccc(N3CCN(c4ccc(NS(=O)(=O)c5ccc(N[C@H](CCN(C)C)CSc6ccccc6)c([N+](=O)[O-])c5)cc4)CC3)c2)c(-c2ccc(Cl)cc2)n1C(C)C`, for which the Activity entry in series [10] was “Toxic”; in [3], “Dose-dependent effect”; in [4] it was “Dose-dependent effect”; in [20], “Dose-dependent effect”; in [5], “Dose-dependent effect”; in series [23] it was “Dose-dependent effect”. Besides, the IC50 in series [1] is 4.8 nM; in series [6] it was more than 2000 nM. In addition, the Ki in [1] was less than 1 nM. The outcome in series [24], in series [25], in series [14], in series [16] and in series [17] was Active.

The values above are taken from ChEMBL document CHEMBL2157965, “Structure-based design of potent Bcl-2/Bcl-xL inhibitors with strong in vivo antitumor activity” (J Med Chem, 2012).
